Test results taken from ChEMBL document CHEMBL4196145, “Antitumor Activity of Diterpenoids from Jatropha gossypiifolia: Cell Cycle Arrest and Apoptosis-Inducing Activity in RKO Colon Cancer Cells” (J Nat Prod, 2018).
Activity calls are given as the source filed them. The rule behind the calls is not given here.

Key:
RKO [1] = experiment: Growth inhibition of human RKO cells after 48 hrs by CCK-8 assay; type: functional, cell-based
Procedure, shortened: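 CCK-8 (WST-8) was then added for 1 h at 37 °C and optical density read at 450 nm. Survival was expressed relative to untreated control wells and IC50 calculated. Three independent experiments.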

LoVo = experiment: Growth inhibition of human LoVo cells after 48 hrs by CCK-8 assay; type: functional, cell-based
RKO [2] = experiment: Cell cycle arrest in human RKO cells assessed as accumulation at G1 phase at 5.2 uM after 24 hrs by propidium iodide staining based flow cytometry (reference value: 51.13%); type: functional
RKO [3] = experiment: Induction of apoptosis in human RKO cells assessed as early apoptotic cells at 2.6 uM after 24 hrs by annexin V-FITC/propidium iodide staining based flow cytometry (reference value: 1.98%); type: functional
Procedure, shortened: (§1)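 Annexin V-FITC/PI kit assay. RKO cells were treated for 24 h at 37 °C with compound, DMSO or 5-FU, collected and washed twice with PBS. They were resuspended in binding buffer and stained with annexin V-FITC and PI for 20 min at 37 °C in the dark. Flow cytometry was run immediately, with viable, early/late apoptotic and necrotic fractions read.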

RKO [4] = experiment: Cell cycle arrest in human RKO cells assessed as accumulation at G1 phase at 2.6 uM after 24 hrs by propidium iodide staining based flow cytometry (reference value: 51.13%); type: functional
RKO [5] = experiment: Cell cycle arrest in human RKO cells assessed as accumulation at S phase at 5.2 uM after 24 hrs by propidium iodide staining based flow cytometry (reference value: 37.89%); type: functional
RKO [6] = experiment: Induction of apoptosis in human RKO cells assessed as necrotic cells at 2.6 uM after 24 hrs by annexin V-FITC/propidium iodide staining based flow cytometry (reference value: 0.035%); type: functional; procedure, shortened: as §1
RKO [7] = experiment: Cell cycle arrest in human RKO cells assessed as accumulation at S phase at 2.6 uM after 24 hrs by propidium iodide staining based flow cytometry (reference value: 37.89%); type: functional
RKO [8] = experiment: Induction of apoptosis in human RKO cells assessed as late apoptotic cells at 2.6 uM after 24 hrs by annexin V-FITC/propidium iodide staining based flow cytometry (reference value: 3.91%); type: functional; procedure, shortened: as §1
RKO [9] = experiment: Induction of apoptosis in human RKO cells assessed as late apoptotic cells at 5.2 uM after 24 hrs by annexin V-FITC/propidium iodide staining based flow cytometry (reference value: 3.91%); type: functional; procedure, shortened: as §1
RKO [10] = experiment: Induction of apoptosis in human RKO cells assessed as necrotic cells at 5.2 uM after 24 hrs by annexin V-FITC/propidium iodide staining based flow cytometry (reference value: 0.035%); type: functional; procedure, shortened: as §1
RKO [11] = experiment: Induction of apoptosis in human RKO cells assessed as early apoptotic cells at 5.2 uM after 24 hrs by annexin V-FITC/propidium iodide staining based flow cytometry (reference value: 1.98%); type: functional; procedure, shortened: as §1
RKO [12] = experiment: Induction of apoptosis in human RKO cells at 5.2 uM after 24 hrs by DAPI staining based fluorescence microscopy; type: functional, cell-based
RKO [13] = experiment: Cell cycle arrest in human RKO cells assessed as accumulation at G2/M phase at 2.6 uM after 24 hrs by propidium iodide staining based flow cytometry (reference value: 10.97%); type: functional
RKO [14] = experiment: Cell cycle arrest in human RKO cells assessed as accumulation at G2/M phase at 5.2 uM after 24 hrs by propidium iodide staining based flow cytometry (reference value: 10.97%); type: functional
RKO [15] = experiment: Induction of apoptosis in human RKO cells assessed as nuclear condensation at 2.6 to 5.2 uM after 24 hrs by DAPI staining based fluorescence microscopy; type: functional, cell-based
RKO [16] = experiment: Induction of apoptosis in human RKO cells assessed as viable cells at 2.6 uM after 24 hrs by annexin V-FITC/propidium iodide staining based flow cytometry (reference value: 94.1%); type: functional; conditions: read-out: Activity; procedure, shortened: as §1
RKO [17] = experiment: Induction of apoptosis in human RKO cells assessed as nuclear fragmentation at 2.6 to 5.2 uM after 24 hrs by DAPI staining based fluorescence microscopy; type: functional, cell-based
RKO [18] = experiment: Induction of apoptosis in human RKO cells assessed as viable cells at 5.2 uM after 24 hrs by annexin V-FITC/propidium iodide staining based flow cytometry (reference value: 94.1%); type: functional; conditions: read-out: Activity; procedure, shortened: as §1
RKO [19] = experiment: Induction of apoptosis in human RKO cells after 24 hrs by annexin V-FITC/propidium iodide staining based flow cytometry; type: functional, cell-based; procedure, shortened: as §1
RKO [20] = experiment: Antimigratory activity against human RKO cells at 2.6 to 5.2 uM after 48 hrs by wound healing based inverted microscopy; type: functional, cell-based
Procedure, shortened: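 Scratch-wound assay. RKO monolayers above 90% confluence were scratched with a sterile pipette tip and debris rinsed off with PBS. Cells were then kept in MEM with 2% FBS at 37 °C with compound, DMSO vehicle or 5-FU. Wounds were photographed by inverted microscopy at 0 and 48 h, and scratch area was compared with the original wound.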

RKO [21] = experiment: Induction of apoptosis in human RKO cells assessed as viable cells at 10.2 uM after 24 hrs by annexin V-FITC/propidium iodide staining based flow cytometry (reference value: 94.1%); type: functional; conditions: read-out: Activity
RKO [22] = experiment: Induction of apoptosis in human RKO cells assessed as necrotic cells at 10.2 uM after 24 hrs by annexin V-FITC/propidium iodide staining based flow cytometry (reference value: 0.035%); type: functional
RKO [23] = experiment: Induction of apoptosis in human RKO cells assessed as late apoptotic cells at 20.4 uM after 24 hrs by annexin V-FITC/propidium iodide staining based flow cytometry (reference value: 3.91%); type: functional
RKO [24] = experiment: Induction of apoptosis in human RKO cells assessed as early apoptotic cells at 10.2 uM after 24 hrs by annexin V-FITC/propidium iodide staining based flow cytometry (reference value: 1.98%); type: functional
RKO [25] = experiment: Cell cycle arrest in human RKO cells assessed as accumulation at G1 phase at 20.4 uM after 24 hrs by propidium iodide staining based flow cytometry (reference value: 51.13%); type: functional
RKO [26] = experiment: Cell cycle arrest in human RKO cells assessed as accumulation at S phase at 20.4 uM after 24 hrs by propidium iodide staining based flow cytometry (reference value: 37.89%); type: functional
RKO [27] = experiment: Cell cycle arrest in human RKO cells assessed as accumulation at G1 phase at 10.2 uM after 24 hrs by propidium iodide staining based flow cytometry (reference value: 51.13%); type: functional
RKO [28] = experiment: Cell cycle arrest in human RKO cells assessed as accumulation at S phase at 10.2 uM after 24 hrs by propidium iodide staining based flow cytometry (reference value: 37.89%); type: functional
RKO [29] = experiment: Induction of apoptosis in human RKO cells assessed as early apoptotic cells at 20.4 uM after 24 hrs by annexin V-FITC/propidium iodide staining based flow cytometry (reference value: 1.98%); type: functional
RKO [30] = experiment: Cell cycle arrest in human RKO cells assessed as accumulation at G2/M phase at 20.4 uM after 24 hrs by propidium iodide staining based flow cytometry (reference value: 10.97%); type: functional
RKO [31] = experiment: Cell cycle arrest in human RKO cells assessed as accumulation at G2/M phase at 10.2 uM after 24 hrs by propidium iodide staining based flow cytometry (reference value: 10.97%); type: functional
RKO [32] = experiment: Induction of apoptosis in human RKO cells assessed as necrotic cells at 20.4 uM after 24 hrs by annexin V-FITC/propidium iodide staining based flow cytometry (reference value: 0.035%); type: functional
RKO [33] = experiment: Induction of apoptosis in human RKO cells assessed as viable cells at 20.4 uM after 24 hrs by annexin V-FITC/propidium iodide staining based flow cytometry (reference value: 94.1%); type: functional; conditions: read-out: Activity
RKO [34] = experiment: Induction of apoptosis in human RKO cells assessed as late apoptotic cells at 10.2 uM after 24 hrs by annexin V-FITC/propidium iodide staining based flow cytometry (reference value: 3.91%); type: functional

For `C=C1CC[C@H]2[C@@H](c3c(C)c(O)c4c(c31)C(=O)[C@@H](C)C4)C2(C)C`, the “growth inhibition (GI)” value (RKO [1]) was “inactive” and the “growth inhibition (GI)” value (LoVo) was “inactive”.
In the case of `CC(=O)O[C@H]1/C2=C/[C@@H](C)C(=O)C[C@H]3[C@@H](/C=C(\C)C(=O)[C@@]2(O)C[C@H]1C)C3(C)C`, the “growth inhibition (GI)” value (RKO [1]) is reported as “inactive” and the “growth inhibition (GI)” value (LoVo) is reported as “inactive”.
`C=C1CC[C@H]2[C@@H](c3c(C)c(O)c4c(c31)C(=O)[C@H](C)C4)C2(C)C` was tested, and the “growth inhibition (GI)” value (RKO [1]) was “inactive” and the “growth inhibition (GI)” value (LoVo) was “inactive”.
In the case of `CC(=O)O[C@H]1C2=C[C@@H](C)C(=O)[C@H]3[C@H]4[C@@H](C[C@@H](C)[C@]3(O)[C@H]2C[C@H]1C)C4(C)C`, the “growth inhibition (GI)” value (RKO [1]) is reported as “inactive” and the “growth inhibition (GI)” value (LoVo) is reported as “inactive”.
With `C/C1=C/[C@]23O[C@H]2[C@H](C)CC3C(=O)[C@]2(C)C(=O)CC(C)(C)[C@H]2CC1=O` (stereo not given in full) the “growth inhibition (GI)” value (RKO [1]) was “inactive” and the “growth inhibition (GI)” value (LoVo) was “inactive”.
For `C/C1=C/C2=C(C[C@H](C)C2)C(=O)[C@@]2(C)C(=O)CC(C)(C)[C@@H]2CC1=O`, the “growth inhibition (GI)” value (RKO [1]) was “inactive” and the “growth inhibition (GI)” value (LoVo) was “inactive”.
In the case of `C=C(C)[C@@H]1/C=C/[C@@H](C)C(=O)[C@H]2C[C@@H](C)[C@@H](OC(C)=O)/C2=C/[C@](C)(O)C(=O)C1`, the “growth inhibition (GI)” value (RKO [1]) is reported as “inactive” and the “growth inhibition (GI)” value (LoVo) is reported as “inactive”.
`C=C(C)[C@@H]1/C=C/[C@@H](C)C(=O)[C@H]2C[C@@H](C)[C@@H](OC(C)=O)/C2=C/[C@@H](C)C(=O)C1` was tested, and the “growth inhibition (GI)” value (RKO [1]) was “inactive” and the “growth inhibition (GI)” value (LoVo) was “inactive”.
`C=C1CC[C@@H](C(=C)C)[C@@H]2C=C(C)C(=O)C3=C(C(=O)[C@@H](C)[C@H]3O)[C@@H]12` showed an IC50 (RKO [1]) of 2.6 µM, an Activity (RKO [2]) of 36.06% and an Activity (RKO [3]) of 12.1%. For the same molecule, the Activity (RKO [4]) was 44.03%, the Activity (RKO [5]) was 38.18% and the Activity (RKO [6]) was 0.404%. It also gave an Activity (RKO [7]) of 37.68%, an Activity (RKO [8]) of 27.6% and an Activity (RKO [9]) of 68.2%. The Activity (RKO [10]) was 0.811%, the Activity (RKO [11]) was 21.5% and the Activity (RKO [12]) was “Active”. For the same molecule, the Activity (RKO [13]) was 18.3%, the Activity (RKO [14]) was 25.76% and the Activity (RKO [15]) was “Active”. For the same molecule, the viability at 2.6 µM (RKO [16]) was 59.9%, the Activity (RKO [17]) was “Active” and the viability at 5.2 µM (RKO [18]) was 9.5%. The Activity (RKO [19]) was “Dose-dependent effect”, the Activity (RKO [20]) was “Active” and the IC50 (LoVo) was 14.5 µM.
For `C/C1=C/C2=C(C[C@@H](C)C2)C(=O)[C@@]2(C)C(=O)CC(C)(C)[C@@H]2CC1=O`, the “growth inhibition (GI)” value (RKO [1]) was “inactive” and the “growth inhibition (GI)” value (LoVo) was “inactive”.
In the case of `C=C(C)[C@@H]1/C=C/[C@@H](C)C(=O)[C@H]2C[C@@H](C)[C@@H](OC(C)=O)[C@H]2/C=C(/C)C(=O)C1`, the “growth inhibition (GI)” value (RKO [1]) is reported as “inactive” and the “growth inhibition (GI)” value (LoVo) is reported as “inactive”.
`CC(=O)O[C@H]1/C2=C/[C@@H](C)C(=O)C[C@H]3[C@@H](/C=C(\C)C(=O)[C@H]2C[C@H]1C)C3(C)C` was tested, and the “growth inhibition (GI)” value (RKO [1]) was “inactive” and the “growth inhibition (GI)” value (LoVo) was “inactive”.
With `C=C(C)[C@@H]1/C=C/[C@@H](C)C(=O)[C@H]2C[C@@H](C)[C@@H](O)/C2=C/[C@@H](C)C(=O)C1` the “growth inhibition (GI)” value (RKO [1]) was “inactive” and the “growth inhibition (GI)” value (LoVo) was “inactive”.
In the case of `CC(=O)O[C@H]1/C2=C/[C@@H](C)C(=O)C[C@H]3[C@@H](C[C@@H](C)C(=O)[C@H]2C[C@H]1C)C3(C)C`, the “growth inhibition (GI)” value (RKO [1]) is reported as “inactive” and the “growth inhibition (GI)” value (LoVo) is reported as “inactive”.
`CC1=C2CC(C)(C)/C=C/C(=O)/C(C)=C\C3=C[C@H](C)C[C@]3(O2)C1=O` [JATROPHONE] was tested, and the IC50 (RKO [1]) was 8 µM and the IC50 (LoVo) was 18.6 µM.
In the case of `O=c1[nH]cc(F)c(=O)[nH]1` [FLUOROURACIL], the viability at 10.2 µM (RKO [21]) is reported as 69.2%, the IC50 (RKO [1]) is reported as 10.2 µM and the Activity (RKO [22]) is reported as 0.289%. It also gave an Activity (RKO [23]) of 36.7%, an Activity (RKO [24]) of 9.75% and an Activity (RKO [25]) of 66.4%. It also gave an Activity (RKO [26]) of 12.12%, an Activity (RKO [27]) of 62.56% and an Activity (RKO [28]) of 15.97%. For the same molecule, the Activity (RKO [29]) was 11.6%, the Activity (RKO [30]) was 21.48% and the Activity (RKO [31]) was 21.47%. It also gave an Activity (RKO [32]) of 0.065%, a viability at 20.4 µM (RKO [33]) of 51.7% and an Activity (RKO [34]) of 20.8%. It also gave an IC50 (LoVo) of 11.5 µM.
